How the values were obtained:
CARM1 [1] = molecular target: T1, CARM1 (Homo sapiens, UniProt Q86X55); assay: In vitro methylation assay, CARM1 with PABP1 as substrate; assay type: biochemical; conditions: for effect against PABP1 methylation by CARM1 (fluorograph): compound at 20 μM
T1 sequence (Q86X55 1-608): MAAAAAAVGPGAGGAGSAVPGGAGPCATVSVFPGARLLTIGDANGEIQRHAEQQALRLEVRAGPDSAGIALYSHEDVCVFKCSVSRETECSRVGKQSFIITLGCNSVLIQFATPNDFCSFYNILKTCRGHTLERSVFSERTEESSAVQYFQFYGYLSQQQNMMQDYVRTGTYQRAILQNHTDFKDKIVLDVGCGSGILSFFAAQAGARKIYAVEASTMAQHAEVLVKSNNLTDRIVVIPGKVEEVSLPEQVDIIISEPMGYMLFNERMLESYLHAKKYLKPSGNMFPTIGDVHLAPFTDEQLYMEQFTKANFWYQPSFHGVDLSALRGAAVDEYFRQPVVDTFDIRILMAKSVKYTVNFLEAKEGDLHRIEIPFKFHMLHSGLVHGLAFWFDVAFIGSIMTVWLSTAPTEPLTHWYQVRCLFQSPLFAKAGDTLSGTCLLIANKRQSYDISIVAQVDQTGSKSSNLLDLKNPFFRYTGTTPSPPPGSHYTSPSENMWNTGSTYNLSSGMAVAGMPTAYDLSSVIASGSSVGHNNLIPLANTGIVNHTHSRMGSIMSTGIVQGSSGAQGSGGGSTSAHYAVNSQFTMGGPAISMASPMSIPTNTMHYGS

CARM1 [2] = molecular target: T1, CARM1; assay type: biochemical; conditions: compound at 100 μM; substrates PABP1, CA150, SmB, histone H3
In short: (§1)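 Recombinant enzyme (0.1–0.2 μM) and substrate (0.5–1.5 μM) are incubated with [methyl-³H]AdoMet (85 Ci/mmol) in PBS pH 7.4. Test compound is present at 100 μM. Reactions run 90 min at 30 °C, are resolved by SDS/PAGE and transferred to PVDF. The membrane is sprayed with Enhance and exposed to film overnight. Substrate bands are located by Ponceau S, excised and counted (dpm) for graphic depiction.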

Suv39H1 = molecular target: T2, Suv39H1 (Homo sapiens, UniProt O43463); assay: In vitro methylation fluorograph, Suv39H1 with H3 as substrate; assay type: biochemical; conditions: compound at 100 μM
T2 sequence (O43463 1-412): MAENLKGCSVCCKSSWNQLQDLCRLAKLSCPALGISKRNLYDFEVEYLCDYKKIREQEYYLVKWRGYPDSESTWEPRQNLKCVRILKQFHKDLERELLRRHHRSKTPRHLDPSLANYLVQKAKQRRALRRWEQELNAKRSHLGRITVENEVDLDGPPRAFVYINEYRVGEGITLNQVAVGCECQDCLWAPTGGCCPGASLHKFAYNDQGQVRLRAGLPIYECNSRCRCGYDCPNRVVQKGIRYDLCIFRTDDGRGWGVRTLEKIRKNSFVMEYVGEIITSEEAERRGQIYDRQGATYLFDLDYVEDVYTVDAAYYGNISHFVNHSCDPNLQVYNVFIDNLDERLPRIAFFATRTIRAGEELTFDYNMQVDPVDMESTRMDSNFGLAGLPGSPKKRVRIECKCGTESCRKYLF
In short: as §1

PRMT5 = PRMT5 (Homo sapiens, UniProt O14744); assay: In vitro methylation fluorograph, PRMT5 with histone H4 as substrate; assay type: biochemical; conditions: compound at 100 μM
In short: as §1

G9a = molecular target: T3, G9a (Homo sapiens, UniProt Q96KQ7); assay: In vitro methylation fluorograph, G9a with H3 as substrate; assay type: biochemical; conditions: compound at 100 μM
T3 sequence (Q96KQ7 1-1210): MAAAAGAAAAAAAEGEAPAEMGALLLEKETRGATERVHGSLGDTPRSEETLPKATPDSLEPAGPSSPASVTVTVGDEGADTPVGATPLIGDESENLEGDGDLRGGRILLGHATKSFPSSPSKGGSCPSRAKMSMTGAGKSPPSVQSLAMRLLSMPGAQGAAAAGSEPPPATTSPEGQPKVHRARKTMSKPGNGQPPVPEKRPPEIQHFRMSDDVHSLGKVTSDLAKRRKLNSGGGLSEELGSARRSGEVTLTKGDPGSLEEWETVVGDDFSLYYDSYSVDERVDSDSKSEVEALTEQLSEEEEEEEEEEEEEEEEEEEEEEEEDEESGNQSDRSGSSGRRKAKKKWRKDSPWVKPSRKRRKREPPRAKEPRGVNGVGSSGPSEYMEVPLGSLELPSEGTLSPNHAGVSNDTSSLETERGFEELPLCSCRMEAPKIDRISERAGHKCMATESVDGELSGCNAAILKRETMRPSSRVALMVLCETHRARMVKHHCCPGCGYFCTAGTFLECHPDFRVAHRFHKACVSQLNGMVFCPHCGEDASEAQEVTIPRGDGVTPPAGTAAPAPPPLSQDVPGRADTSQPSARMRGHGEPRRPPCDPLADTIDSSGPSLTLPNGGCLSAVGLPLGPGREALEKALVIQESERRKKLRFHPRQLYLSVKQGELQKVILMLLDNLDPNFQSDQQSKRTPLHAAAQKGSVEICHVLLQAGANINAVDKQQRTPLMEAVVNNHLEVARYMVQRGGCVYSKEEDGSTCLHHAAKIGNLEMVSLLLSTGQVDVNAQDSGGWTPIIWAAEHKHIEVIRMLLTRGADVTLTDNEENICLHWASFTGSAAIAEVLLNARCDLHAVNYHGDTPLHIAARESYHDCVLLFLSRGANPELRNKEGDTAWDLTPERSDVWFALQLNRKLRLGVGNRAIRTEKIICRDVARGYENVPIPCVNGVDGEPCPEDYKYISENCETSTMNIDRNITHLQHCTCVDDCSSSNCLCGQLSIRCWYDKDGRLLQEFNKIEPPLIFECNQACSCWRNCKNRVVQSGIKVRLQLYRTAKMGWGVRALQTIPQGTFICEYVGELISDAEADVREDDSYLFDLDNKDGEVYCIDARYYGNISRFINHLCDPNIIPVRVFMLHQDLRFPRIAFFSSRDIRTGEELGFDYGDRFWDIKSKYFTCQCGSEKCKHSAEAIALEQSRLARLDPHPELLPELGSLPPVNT
In short: as §1

[3] = system: Flag-PABP1 methylation in HEK293 cells; assay: Tetracycline-inducible Flag-PABP1 methylation reporter system in HEK293 cells; assay type: cell-based, human; conditions: tetracycline-induced Flag-PABP1, methyl-specific PABP1 antibody
In short: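 HEK293 cells engineered with a tetracycline-controlled TetR repressor carry tetO-regulated Flag-PABP1. Tetracycline is added with test compound to induce Flag-PABP1. Lysates are resolved by SDS-PAGE, where Flag-PABP1 migrates slower than endogenous PABP1. Its methylation is detected by immunoblot with an in-house methyl-specific PABP1 antibody.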

DOTL1 = DOTL1 (Homo sapiens, UniProt Q8TEK3); assay: In vitro methylation fluorograph, DOTL1 with nucleosome as substrate; assay type: biochemical; conditions: compound at 100 μM
In short: as §1

SET7 = molecular target: T4, SET7 (Homo sapiens, UniProt Q8WTS6); assay: In vitro methylation assay, SET7 with histone H3 as substrate; assay type: biochemical; conditions: compound at 100 μM
T4 sequence (Q8WTS6 1-366): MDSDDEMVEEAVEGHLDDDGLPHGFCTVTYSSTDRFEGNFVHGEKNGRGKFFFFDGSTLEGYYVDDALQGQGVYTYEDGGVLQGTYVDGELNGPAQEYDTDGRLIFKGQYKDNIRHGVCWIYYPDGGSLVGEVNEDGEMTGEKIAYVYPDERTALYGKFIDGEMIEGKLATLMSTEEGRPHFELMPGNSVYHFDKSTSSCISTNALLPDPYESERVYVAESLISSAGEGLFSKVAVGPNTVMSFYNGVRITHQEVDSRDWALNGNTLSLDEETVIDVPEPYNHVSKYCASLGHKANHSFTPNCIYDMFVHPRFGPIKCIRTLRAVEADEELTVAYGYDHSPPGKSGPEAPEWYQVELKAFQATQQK

PRMT3 = PRMT3 (Homo sapiens, UniProt O60678); assay: In vitro methylation fluorograph, PRMT3 with NPL3 and rpS2 as substrates; assay type: biochemical; conditions: compound at 100 μM
In short: as §1

LNCaP cells = assay: Cell viability by Cell Titer-Glo; assay type: cell-based; conditions: at concentrations that impacted the luciferase assay
In short: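 LNCaP cells are grown in phenol-red-free RPMI1640 with 10% charcoal-stripped FCS and transfected with PSA(ARE)-LUC and CMV-Renilla. After 12 h they are treated with 20 nM DHT plus increasing concentrations of test compound. After 42–44 h, cells are washed twice with PBS and harvested, and 1/6 of them is assayed with CellTiter-Glo luminescent reagent for ATP-based viability.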

[4] = system: PSA promoter in LNCaP cells; assay: PSA luciferase assay in LNCaP cells; assay type: cell-based, human; conditions: two days, relative to CMV-Renilla control
In short: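 LNCaP cells are grown in phenol-red-free RPMI1640 with 10% charcoal-stripped FCS and seeded ~20 h before Lipofectamine transfection with 300 ng PSA(ARE)-LUC and 2 ng humanized CMV-Renilla. After 12 h, cells receive 20 nM DHT plus test compound at increasing concentrations. After 42–44 h, 5/6 of the washed, harvested cells go to a dual luciferase assay, normalised to Renilla. Values are mean ± SD of triplicates.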

Sequence of DOTL1 (Q8TEK3 whole entry): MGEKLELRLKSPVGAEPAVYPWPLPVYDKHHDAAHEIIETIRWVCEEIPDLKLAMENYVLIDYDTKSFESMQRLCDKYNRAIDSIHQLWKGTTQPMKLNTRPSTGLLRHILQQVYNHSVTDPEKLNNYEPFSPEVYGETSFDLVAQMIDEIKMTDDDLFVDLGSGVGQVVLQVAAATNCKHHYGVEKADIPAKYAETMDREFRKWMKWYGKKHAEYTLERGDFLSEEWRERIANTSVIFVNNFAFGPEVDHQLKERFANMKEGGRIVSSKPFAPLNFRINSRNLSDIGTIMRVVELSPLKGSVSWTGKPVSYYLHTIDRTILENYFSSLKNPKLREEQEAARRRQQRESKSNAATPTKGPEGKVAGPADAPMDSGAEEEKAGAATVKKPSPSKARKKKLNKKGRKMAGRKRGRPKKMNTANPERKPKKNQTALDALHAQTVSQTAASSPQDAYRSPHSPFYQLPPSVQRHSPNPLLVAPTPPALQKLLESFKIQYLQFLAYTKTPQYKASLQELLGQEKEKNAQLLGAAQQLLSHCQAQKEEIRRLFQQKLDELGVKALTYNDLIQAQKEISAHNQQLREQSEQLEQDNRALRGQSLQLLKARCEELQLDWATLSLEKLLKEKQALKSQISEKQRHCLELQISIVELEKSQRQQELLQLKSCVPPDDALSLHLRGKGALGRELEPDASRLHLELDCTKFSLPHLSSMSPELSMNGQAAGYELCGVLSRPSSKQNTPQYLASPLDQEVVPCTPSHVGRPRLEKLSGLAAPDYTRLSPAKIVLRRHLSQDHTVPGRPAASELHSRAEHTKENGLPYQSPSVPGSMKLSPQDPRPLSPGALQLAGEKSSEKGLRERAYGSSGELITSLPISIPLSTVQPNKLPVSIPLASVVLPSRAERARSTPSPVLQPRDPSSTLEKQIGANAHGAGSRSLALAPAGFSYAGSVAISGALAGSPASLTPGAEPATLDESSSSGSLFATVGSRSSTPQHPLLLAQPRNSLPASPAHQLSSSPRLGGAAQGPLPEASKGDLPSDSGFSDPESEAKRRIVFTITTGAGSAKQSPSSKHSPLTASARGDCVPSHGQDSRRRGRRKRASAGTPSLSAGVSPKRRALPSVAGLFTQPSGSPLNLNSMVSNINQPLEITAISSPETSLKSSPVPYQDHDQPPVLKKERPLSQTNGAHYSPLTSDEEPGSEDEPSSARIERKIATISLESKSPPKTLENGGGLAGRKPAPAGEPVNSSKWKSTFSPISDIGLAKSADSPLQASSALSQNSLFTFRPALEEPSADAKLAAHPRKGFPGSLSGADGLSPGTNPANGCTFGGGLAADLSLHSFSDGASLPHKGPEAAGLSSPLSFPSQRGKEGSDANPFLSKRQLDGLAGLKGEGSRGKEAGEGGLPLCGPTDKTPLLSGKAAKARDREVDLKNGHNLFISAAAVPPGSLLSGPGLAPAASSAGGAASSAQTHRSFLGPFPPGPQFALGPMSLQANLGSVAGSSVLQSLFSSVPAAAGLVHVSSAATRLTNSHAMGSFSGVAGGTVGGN
Sequence of PRMT5 (O14744 whole entry, species assumed): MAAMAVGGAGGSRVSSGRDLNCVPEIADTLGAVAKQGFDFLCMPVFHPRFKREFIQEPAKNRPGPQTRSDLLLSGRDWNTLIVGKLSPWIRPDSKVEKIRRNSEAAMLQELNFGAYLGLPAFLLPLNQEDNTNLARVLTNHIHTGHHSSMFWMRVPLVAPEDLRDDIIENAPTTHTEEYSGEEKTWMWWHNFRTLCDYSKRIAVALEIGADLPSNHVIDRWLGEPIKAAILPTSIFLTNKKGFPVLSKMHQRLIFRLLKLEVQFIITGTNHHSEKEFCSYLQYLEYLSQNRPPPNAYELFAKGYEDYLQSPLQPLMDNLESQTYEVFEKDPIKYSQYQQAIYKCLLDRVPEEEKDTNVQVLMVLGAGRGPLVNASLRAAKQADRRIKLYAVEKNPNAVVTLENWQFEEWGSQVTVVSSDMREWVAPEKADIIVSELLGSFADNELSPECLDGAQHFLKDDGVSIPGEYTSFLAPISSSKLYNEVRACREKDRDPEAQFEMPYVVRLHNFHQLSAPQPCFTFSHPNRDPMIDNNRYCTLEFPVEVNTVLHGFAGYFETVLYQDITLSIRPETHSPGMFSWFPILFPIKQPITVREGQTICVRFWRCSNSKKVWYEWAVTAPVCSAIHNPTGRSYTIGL
Sequence of PRMT3 (O60678 whole entry, species assumed): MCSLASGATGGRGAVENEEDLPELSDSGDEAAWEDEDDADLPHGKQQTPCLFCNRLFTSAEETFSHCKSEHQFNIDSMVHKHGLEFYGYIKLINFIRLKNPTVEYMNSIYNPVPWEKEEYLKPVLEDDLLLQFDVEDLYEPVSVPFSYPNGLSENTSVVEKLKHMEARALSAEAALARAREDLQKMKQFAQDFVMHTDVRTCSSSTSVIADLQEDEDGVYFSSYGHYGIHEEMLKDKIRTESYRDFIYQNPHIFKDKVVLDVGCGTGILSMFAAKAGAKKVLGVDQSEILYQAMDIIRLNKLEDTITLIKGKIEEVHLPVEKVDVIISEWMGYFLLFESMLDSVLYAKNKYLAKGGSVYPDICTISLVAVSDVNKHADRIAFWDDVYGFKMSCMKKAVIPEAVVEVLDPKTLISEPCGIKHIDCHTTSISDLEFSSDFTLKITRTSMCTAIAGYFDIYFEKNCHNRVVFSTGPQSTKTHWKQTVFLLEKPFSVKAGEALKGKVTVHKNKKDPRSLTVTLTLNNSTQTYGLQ

| SMILES | effect against PABP1 methylation by CARM1 (fluorograph) (CARM1 [1]) | inhibition of CARM1 activity on various substrates (fluorograph) (CARM1 [2]) | activity against Suv39H1 (fluorograph) (Suv39H1) | inhibition of PRMT5 (fluorograph) (PRMT5) | activity against G9a (fluorograph) (G9a) | inhibition of Flag-PABP1 methylation [3] | activity against DOTL1 (fluorograph) (DOTL1) | activity against SET7 (fluorograph) (SET7) | inhibition of PRMT3 (fluorograph) (PRMT3) | effects on cell viability (LNCaP cells) | concentration effective on PSA reporter activity [4] | enzyme preference of inhibition (in words) (CARM1 [1]; series 7a-m, IC50 determination vs PRMT1, CARM1, SET7 (Table S1)) |
| --- | --- | --- | --- | --- | --- | --- | --- | --- | --- | --- | --- | --- |
| O=C1/C(=C/c2ccc(O)c(Br)c2)CN(Cc2cccc(Cl)c2)C/C1=C\c1ccc(O)c(Br)c1 [8e] |  | strongly inhibited | No significant activity | high inhibition | No significant activity | only 7g was able to inhibit | No significant activity | No significant activity | able to inhibit to some extent |  |  |  |
| O=C1/C(=C/c2ccc(O)c(Br)c2)CN(CC(=O)c2ccccc2)C/C1=C\c1ccc(O)c(Br)c1 [8l] |  | strongly inhibited | No significant activity | high inhibition | No significant activity | only 7g was able to inhibit | No significant activity | No significant activity |  | no or little effects | 30 µM |  |
| O=C1/C(=C/c2ccc(O)c(Br)c2)CN(Cc2ccccc2)C/C1=C\c1ccc(O)c(Br)c1 [7g, 1-benzyl-3,5-bis(3-bromo-4-hydroxybenzylidene) piperidin-4-one] |  | strongly inhibited | No significant activity |  | No significant activity | able to inhibit | No significant activity | No significant activity | able to inhibit to some extent | no or little effects |  | preferably inhibited CARM1 |

The next lines start with results.

| effect against PABP1 methylation by CARM1 (fluorograph) (CARM1 [1]) | SMILES | inhibition of CARM1 activity on various substrates (fluorograph) (CARM1 [2]) | activity against Suv39H1 (fluorograph) (Suv39H1) | inhibition of PRMT5 (fluorograph) (PRMT5) | activity against G9a (fluorograph) (G9a) | inhibition of Flag-PABP1 methylation [3] | activity against DOTL1 (fluorograph) (DOTL1) | activity against SET7 (fluorograph) (SET7) | inhibition of PRMT3 (fluorograph) (PRMT3) | effects on cell viability (LNCaP cells) | concentration effective on PSA reporter activity [4] | enzyme preference of inhibition (in words) (CARM1 [1]; series 7a-m, IC50 determination vs PRMT1, CARM1, SET7 (Table S1)) |
| --- | --- | --- | --- | --- | --- | --- | --- | --- | --- | --- | --- | --- |
| no effect | Cc1ccc(CN2C/C(=C\c3ccc(O)c(Br)c3)C(=O)/C(=C/c3ccc(O)c(Br)c3)C2)cc1 [8c] |  |  |  |  |  |  |  |  |  |  |  |
| no effect | O=C1/C(=C/c2ccc(O)c(Br)c2)CN(CCCc2ccccc2)C/C1=C\c1ccc(O)c(Br)c1 [8k] |  |  |  |  |  |  |  |  |  |  |  |

From paper PMC3487391 (Journal of medicinal chemistry, 2011)
